Experiment [1] deals with T1, Pin1-FL (Homo sapiens, UniProt Q13526). Nature of the experiment: Simulation of Pin1-FL binding at low micromolar concentrations.
For experiment [2], the target named is Pin1-FL (with 6X-His tag) (Homo sapiens, UniProt Q13526). Put plainly: Biolayer interferometry. Format: binding. In short, it runs like this:
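Ni-NTA biosensors loaded with 10 μg/mL His-tagged full-length Pin1 for 600 s, quenched 300 s with buffer plus 10 mM imidazole and 25 μg/mL biotin. Association with singly or dually phosphorylated peptide at 80–1.25 μM for 600 s, then 600 s dissociation in buffer. Buffer: 10 mM HEPES, 20 mM NaCl, 0.1 mM TCEP, pH 7.4; 25°C. Pin1-free sensors served as nonspecific-binding reference.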
A general note: In BLI a coated tip is dipped into the sample, and binding shifts an interference pattern.

In experiment [3] the target is T1, Pin1-FL. Format: binding. As to conditions: B = C-terminal site. An outline of the steps: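 Full-length Pin1 underwent reverse titration with dually phosphorylated peptides; HSQC perturbations in N and H dimensions were fit separately (fmincon). The multistate model added two bivalent states, each with its own Keq. Non-bivalent KD and bound shifts were fixed from single-site titrations. Residues needed distinct bound shifts per motif. Reduced chi-square used σH 0.00407 and σN 0.0205 ppm.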

Where two headings read alike, the source gives them in different places. Square brackets hold non-standard residues; d marks the D form. Peptide text beside a SMILES is read from it. pS = N[C@@H](COP(=O)(O)O)C(=O)O

What is called Kd is the equilibrium constant for the complex coming apart. A high value points to weaker binding.

T1 sequence (Q13526 whole entry): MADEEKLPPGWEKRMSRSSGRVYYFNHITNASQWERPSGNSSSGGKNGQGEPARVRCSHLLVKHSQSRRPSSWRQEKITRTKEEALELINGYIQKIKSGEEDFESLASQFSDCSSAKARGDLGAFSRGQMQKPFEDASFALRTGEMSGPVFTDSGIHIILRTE
Pin1-FL (with 6X-His tag), sequence (Q13526 whole entry): as above

For `CC(=O)N[C@@H](CCC(=O)O)C(=O)N[C@@H](C)C(=O)N[C@@H](CCC(=O)O)C(=O)N[C@@H](C)C(=O)N[C@@H](Cc1c[nH]c2ccccc12)C(=O)N[C@@H](COP(=O)(O)O)C(=O)N1CCC[C@H]1C(=O)N[C@@H](CCCNC(=N)N)C(=O)N[C@@H](CCCCN)C(=O)N[C@@H](CC(C)C)C(=O)N1CCC[C@H]1C(=O)N[C@@H](CO)C(=O)N[C@@H](CO)C(=O)N[C@@H](C)C(=O)N[C@@H](CO)C(=O)N[C@H](C(=O)N[C@@H](Cc1ccccc1)C(=O)N[C@@H](CC(C)C)C(=O)N[C@@H](COP(=O)(O)O)C(=O)N1CCC[C@H]1C(=O)N[C@@H](C)C(=O)N[C@@H](Cc1ccccc1)C(=O)N1CCC[C@H]1C(=O)NCC(N)=O)[C@@H](C)O` [p131/p144] (Ac-EAEAW[pS]PRKLPSSASTFL[pS]PAFPG-NH2), the “ΔGequiv (change in Gibbs free energy)” value at Pin1-FL [1] (corresponds to the equivalent bimolecular KD at 20 μM peptide) is given as -7.49 kcal/mol. In addition, the “total fraction of bound Pin1” value at Pin1-FL [1] (simulated, 20 μM peptide, total Pin1 ~0.5 μM, sum of all bound Pin1 species divided by total Pin1) is on record as 0.85. Besides, binding in experiment [2] was put at a Kd of 1000 nM. Moreover, the “KeqB:WW (Fitted Keq^A:WW, Keq^B:WW and Δδbound for bivalent states)” value worked out at 0.02 at Pin1-FL [3] (nitrogen dimension) and 0.43 on Pin1-FL [3] (proton dimension).

Take `CC(C)C[C@H](NC(=O)[C@H](Cc1ccccc1)NC(=O)[C@@H](NC(=O)[C@@H](N)CO)[C@@H](C)O)C(=O)N[C@@H](COP(=O)(O)O)C(=O)N1CCC[C@H]1C(=O)N[C@@H](C)C(=O)N[C@@H](Cc1ccccc1)C(=O)N1CCC[C@H]1C(=O)NCC(=O)O` [p144] (H-STFL[pS]PAFPG-OH): the “Pin1 binding detected by biolayer interferometry” value in experiment [2] (peptide 1.25-80 μM, BLI buffer pH 7.4, 25°C) is “not measurable”.

Values taken from PMC5298935 (The FEBS journal, 2016).
